Values belong to the compound of their own block, whether it stands above or below them. The source made the active and inactive calls. The rule behind the calls is not given here.
How the values were obtained:
Mus musculus [1] = assay: Antithrombotic activity in Swiss albino mouse assessed as protection against collagen-epinephrine induced pulmonary thromboembolism at 30 umol/kg, po after 1 hr; type: functional
In short: (§1)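 Male Swiss albino mice (18–22 g) dosed orally in 0.5% carboxymethyl cellulose 1, 2, 4, 6, 12 or 24 h before challenge. Collagen (150 μg/ml) plus adrenaline (50 μg/ml) injected into the tail vein. Dead or hind-limb-paralysed mice counted over 15 min and expressed as % protection. Ten mice per drug group, five for vehicle.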

[2] = Antiplatelet activity in human platelet rich plasma assessed as inhibition of collagen-induced platelet aggregation at 30 uM preincubated for 5 mins followed by collagen stimulation by turbidimetry; type: functional
In short: (§2)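 Human PRP (1×10^8 platelets/ml) from healthy-donor blood spun at 1000 rpm for 10 min. Pre-treated 5 min with compound or 0.4% DMSO vehicle, then agonist added at 37 °C. Light-transmission aggregometry run at least 5–10 min; % aggregation calculated. Single-point screens at 30 μM, n = 3; mean ± SEM.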

[3] = Antiplatelet activity in human platelet rich plasma assessed as inhibition of U46619-induced platelet aggregation at 30 uM preincubated for 5 mins followed by U46619 stimulation by turbidimetry; type: functional; in short: as §2
Aorta [4] = assay: Inhibition of U46619-induced vasocontraction in Sprague-Dawley rat thoracic aoritc rings at 100 nM (reference value: 89.8 +/- 8.5%); type: functional; design: scale not given: the % may be the effect or the level left
Platelet [5] = assay: Inhibition of human platelet adhesion over collagen at 30 uM for 15 mins in absence of Mg2+ by microplate reader analysis; type: functional; settings: 0.25 h
In short: (§3)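 Wells coated overnight with fibrillar type I collagen and blocked with BSA. Washed platelets (1×10^8/ml) preincubated 15 min at 37 °C with compound or DMSO, then allowed to adhere 1 h at room temperature in Tyrode-HEPES with 1 mM Mg2+ or with Mg2+ replaced by 50 μM EDTA. Adherent cells quantified with p-nitrophenyl phosphate in citrate pH 5.4 (60 min, 25 °C), NaOH stop, A405.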

Mus musculus [6] = assay: Antithrombotic activity in ferric chloride-induced Swiss albino mouse arterial thrombosis model assessed as prolonged time to occlusion at 20 umol/kg, po measured after 4 hrs (reference value: 9.5 +/- 0.4 mins); type: functional
Mus musculus [7] = assay: Antithrombotic activity in Swiss albino mouse assessed as protection against collagen-epinephrine induced pulmonary thromboembolism at 30 umol/kg, po after 4 hrs; type: functional; in short: as §1
Platelet [8] = assay: Antiplatelet activity in human platelet rich plasma assessed as inhibition of ristocetin-induced platelet aggregation up to 300 uM preincubated for 5 mins followed by ristocetin stimulation by turbidimetry; type: functional
Plasma [9] = assay: Anticoagulant activity in human plasma assessed as prothrombin time at 30 to 300 uM; type: functional, cell-free
In short: (§4)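 Human plasma from healthy donors, blood collected in CPD 1:7 and spun twice to give platelet-poor plasma. TT, PT and aPTT determined with commercial kits on a coagulometer. Hirudin 1 μg/ml served as reference anticoagulant; 0.4% DMSO vehicle.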

[10] = Antiplatelet activity in human platelet rich plasma assessed as inhibition of arachidonic acid-induced platelet aggregation at 300 to 500 uM preincubated for 5 mins followed by arachidonic acid stimulation by turbidimetry; type: functional
[11] = Antiplatelet activity in human platelet rich plasma assessed as inhibition of collagen-induced platelet aggregation preincubated for 5 mins followed by collagen stimulation by turbidimetry; type: functional
Platelet [12] = assay: Inhibition of human platelet adhesion over collagen at 30 uM for 15 mins in presence of Mg2+ by microplate reader analysis; type: functional; settings: 0.25 h; in short: as §3
[13] = Antiplatelet activity in human platelet rich plasma assessed as inhibition of U46619-induced platelet aggregation preincubated for 5 mins followed by U46619 stimulation by turbidimetry; type: functional
Platelet [14] = assay: Antiplatelet activity in human platelet rich plasma assessed as inhibition of arachidonic acid-induced platelet aggregation up to 300 uM preincubated for 5 mins followed by arachidonic acid stimulation by turbidimetry; type: functional
Aorta [15] = assay: Inhibition of KCl-induced vasocontraction in Sprague-Dawley rat thoracic aoritc rings; type: functional
Plasma [16] = assay: Anticoagulant activity in human plasma assessed as thrombin time at 30 to 300 uM; type: functional, cell-free; in short: as §4
Mus musculus [17] = assay: Antithrombotic activity in ferric chloride-induced Swiss albino mouse arterial thrombosis model assessed as prolonged time to occlusion at 30 umol/kg, po measured after 4 hrs (reference value: 9.5 +/- 0.4 mins); type: functional
Mus musculus [18] = assay: Toxicity in Swiss albino mouse assessed as bleeding time at 30 umol/kg, po administered as single dose measured after 1 hr (reference value: 3.5 +/- 0.3 mins); type: organism-based; settings: in vivo
Platelet [19] = assay: Inhibition of human platelet adhesion over collagen for 15 mins in presence of Mg2+ by microplate reader analysis; type: functional, cell-based; in short: as §3
Platelet [20] = assay: Inhibition of human platelet adhesion over collagen at 300 uM for 15 mins in absence of Mg2+ by microplate reader analysis; type: functional, cell-based; in short: as §3
Platelet [21] = assay: Inhibition of U46619-induced protein tyrosine phosphorylation in human platelets preincubated at 3 to 100 uM for 5 mins followed by U46619 stimulation for 10 mins by Western blot analysis; type: functional, cell-based
In short: (§5)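 Washed human platelets in Tyrode-HEPES pH 7.4 preincubated 5 min at 37 °C with 0.4% DMSO or compound (3–100 μM). Stimulated 10 min with collagen (1 μg/ml) or U46619 (0.25 μg/ml). Stopped with boiling Laemmli buffer; SDS-PAGE and anti-phosphotyrosine (4G10) immunoblot. Three separate experiments.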

Platelet [22] = assay: Antiplatelet activity in human platelet rich plasma assessed as inhibition of ADP-induced platelet aggregation up to 300 uM preincubated for 5 mins followed by ADP stimulation by turbidimetry; type: functional
Platelet [23] = assay: Inhibition of collagen-induced protein tyrosine phosphorylation in human platelets preincubated at 3 to 100 uM for 5 mins followed by collagen stimulation for 10 mins by Western blot analysis; type: functional, cell-based; in short: as §5
Platelet [24] = assay: Inhibition of human platelet adhesion over collagen for 15 mins in absence of Mg2+ by microplate reader analysis; type: functional, cell-based; in short: as §3
Aorta [25] = assay: Inhibition of U46619-induced vasocontraction in Sprague-Dawley rat thoracic aoritc rings at 15 uM (reference value: 89.8 +/- 8.5%); type: functional; design: scale not given: the % may be the effect or the level left
Platelet [26] = assay: Antiplatelet activity in human platelet rich plasma assessed as inhibition of TRAP-induced platelet aggregation up to 300 uM preincubated for 5 mins followed by TRAP stimulation by turbidimetry; type: functional
Platelet [27] = assay: Antiplatelet activity in human platelet rich plasma assessed as inhibition of CRP-XL-induced platelet aggregation up to 300 uM preincubated for 5 mins followed by CRP-XL stimulation by turbidimetry; type: functional
Aorta [28] = assay: Inhibition of U46619-induced vasocontraction in Sprague-Dawley rat thoracic aoritc rings at 30 uM (reference value: 89.8 +/- 8.5%); type: functional; design: scale not given: the % may be the effect or the level left
Plasma [29] = assay: Anticoagulant activity in human plasma assessed as activated partial thromboplastin time at 30 to 300 uM; type: functional, cell-free; in short: as §4
Mus musculus [30] = assay: Toxicity in Swiss albino mouse assessed as bleeding time at 30 umol/kg, po administered as single dose measured after 4 hrs (reference value: 3.5 +/- 0.3 mins); type: organism-based; settings: in vivo
Aorta [31] = assay: Inhibition of U46619-induced vasocontraction in Sprague-Dawley rat thoracic aoritc rings at 3 and 5 uM; type: functional
Platelet [32] = assay: Inhibition of human platelet adhesion over collagen at 300 uM for 15 mins in presence of Mg2+ by microplate reader analysis; type: functional, cell-based; in short: as §3

Structure (SMILES): Cc1ccc(CN2C(=O)CC[C@H]2C(=O)N2CC3CC(CN(Cc4ccccc4)C3)C2)cc1
Activity (Mus musculus [1]): 25%
inhibition at 30 µM [2]: 7%

Structure (SMILES): Cc1ccc(CN2C(=O)CC[C@H]2C(=O)N2CC3CC(CN(Cc4ccc(Cl)cc4)C3)C2)cc1
Activity (Mus musculus [1]): 35%
inhibition at 30 µM [3]: 81%
inhibition at 30 µM [2]: 67%

Structure (SMILES): O=C([C@@H]1CCC(=O)N1Cc1ccc(Br)cc1)N1CC2CC(CN(Cc3ccccc3)C2)C1
Activity (Mus musculus [1]): 40%
inhibition at 30 µM [2]: 57%

Structure (SMILES): CC(C)(C)OC(=O)N1CC2CC(C1)CN(C(=O)[C@@H]1CCC(=O)N1Cc1ccc(C#N)cc1)C2
Activity (Mus musculus [1]): 55%
inhibition at 30 µM [2]: 11%

Structure (SMILES): O=C(O)CCC/C=C\C[C@@H]1[C@H](CNNC(=O)Nc2ccccc2)[C@H]2CC[C@@H]1O2
Activity (Aorta [4]): 8.4%

Structure (SMILES): CC(C)(C)OC(=O)N1CC2CC(C1)CN(C(=O)[C@@H]1CCC(=O)N1Cc1ccccc1)C2
Activity (Mus musculus [1]): 40%
inhibition at 30 µM [2]: 6%

IC50 [11]: 1.7 µM
IC50 [13]: 7.7 µM
Structure (SMILES): O=C([C@@H]1CCC(=O)N1Cc1ccccc1Br)N1CC2CC(CN(Cc3ccccc3)C2)C1
inhibition at 30 µM (Platelet [5]): 27%
Time (Mus musculus [6]): 13.3 min
Activity (Mus musculus [7]): 60%
inhibition (Platelet [8]): inactive
Activity (Mus musculus [1]): 40%
Activity (Plasma [9]): inactive
inhibition (INH) [10]: 50%
inhibition at 30 µM [3]: 79%
inhibition at 30 µM (Platelet [12]): 27%
inhibition (Platelet [14]): inactive
inhibition (Aorta [15]): inactive
Activity (Plasma [16]): inactive
Time (Mus musculus [17]): 20 min
inhibition at 30 µM [2]: 86%
Time (Mus musculus [18]): 3.4 min
inhibition (Platelet [19]): Dose-dependent effect
inhibition (Platelet [20]): Active
inhibition (Platelet [21]): Active
inhibition (Platelet [22]): inactive
inhibition (Platelet [23]): Active
inhibition (Platelet [24]): Dose-dependent effect
Activity (Aorta [25]): 21.8%
inhibition (Platelet [26]): inactive
inhibition (Platelet [27]): inactive
Activity (Aorta [28]): 14.2%
Activity (Plasma [29]): inactive
Time (Mus musculus [30]): 4.3 min
inhibition (Aorta [31]): inactive
inhibition (Platelet [32]): Active

Structure (SMILES): Cc1ccc(CN2C(=O)CC[C@H]2C(=O)N2CC3CC(CN(C(=O)OC(C)(C)C)C3)C2)cc1
Activity (Mus musculus [1]): 40%
inhibition at 30 µM [2]: 25%

Structure (SMILES): Cc1ccc(S(=O)(=O)N2CC3CC(CN(C(=O)[C@@H]4CCC(=O)N4Cc4ccccc4Br)C3)C2)cc1
Activity (Mus musculus [1]): 55%
inhibition at 30 µM [2]: 16.8%

Structure (SMILES): CC(C)(C)OC(=O)N1CC2CC(C1)CN(C(=O)[C@@H]1CCC(=O)N1Cc1ccccc1Br)C2
Activity (Mus musculus [1]): 50%
inhibition at 30 µM [2]: 2%

Structure (SMILES): CC(C)(C)OC(=O)N1CC2CC(C1)CN(C(=O)[C@@H]1CCC(=O)N1Cc1cccc3ccccc13)C2
Activity (Mus musculus [1]): 30%
inhibition at 30 µM [2]: 11%

Structure (SMILES): COc1ccc(CN2C(=O)CC[C@H]2C(=O)N2CC3CC(CN(C(=O)OC(C)(C)C)C3)C2)cc1
Activity (Mus musculus [1]): 45%
inhibition at 30 µM [2]: 10%

Structure (SMILES): CC(C)(C)OC(=O)N1CC2CC(C1)CN(C(=O)[C@@H]1CCC(=O)N1Cc1c(Cl)cccc1Cl)C2
Activity (Mus musculus [1]): 30%
inhibition at 30 µM [2]: 3%

Source: ChEMBL document CHEMBL3763017, “Synthesis and evaluation of dual antiplatelet activity of bispidine derivatives of N-substituted pyroglutamic acids” (Eur J Med Chem, 2016)
